Test results: ChEMBL document CHEMBL4651341, “The discovery of a novel series of compounds with single-dose efficacy against juvenile and adult Schistosoma species” (PLoS Negl Trop Dis, 2021)
Converted amounts (≈) assume the structure as drawn.

Columns and labels:
[1] = Mean observed clearance in Swiss albino male mice at 1 mg/kg per compound (administered iv in a mixture of 5 compounds to 3 mice) assessed by LCMS/MS.; assay type: ADME, organism-based; settings: male, Swiss albino, mouse, in vivo, read-out: Clearance (converted)
Summary of the method: (§1)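 Male Swiss albino mice (~30 g), 3 per experiment, mostly dosed as mixtures of 5 compounds iv via the lateral tail vein. Vehicle: 10% DMSO/90% 50 mM Na2HPO4 with 0.5% Tween-80. Blood sampled at 5, 15, 30 min and 1, 2, 4, 8, 24 h. Plasma stored at −20 °C and quantified by LC-MS after acetonitrile precipitation.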

[2] = Mean plasma concentration at 24h in Swiss albino male mice at […] per compound (administered orally in a mixture of 5 compounds to 3 mice) assessed by LCMS/MS.; assay type: ADME, organism-based; settings: mouse, po
Schistosoma mansoni [3] = assay: Concentration required to kill 50% of 42 day old worms 5 days after drug treatment.; assay type: functional, organism-based; settings: Puerto Rican, 120 h
Summary of the method: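 Adult S. mansoni were perfused from CD1 mice 6 weeks post-infection and washed. They were cultured 3 pairs per well in 1 mL DMEM with 2 mM glutamine, penicillin/streptomycin and 10% FCS […] at 37 °C, 5% CO2. Viability of individual worms was scored on day 5 (120 h).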

[4] = Mean plasma concentration at 4h in Swiss albino male mice at […] per compound (administered orally in a mixture of 5 compounds to 3 mice) assessed by LCMS/MS.; assay type: ADME, organism-based; settings: mouse, po
[5] = Mean half-life in Swiss albino male mice at 1 mg/kg per compound (administered iv in a mixture of 5 compounds to 3 mice) assessed by LCMS/MS.; assay type: ADME, organism-based; settings: mouse, in vivo
Summary of the method: (§2)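 Male Swiss albino mice (~30 g), 3 per experiment, mostly dosed as mixtures of 5 compounds iv via the lateral tail vein. Vehicle: 10% DMSO/90% 50 mM Na2HPO4 with 0.5% Tween-80. Plasma stored at −20 °C and quantified by LC-MS after acetonitrile precipitation.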

[6] = Mean AUC inf in Swiss albino male mice at 1 mg/kg per compound (administered iv in a mixture of 5 compounds to 3 mice) assessed by LCMS/MS.; assay type: ADME, organism-based; settings: male, Swiss albino, mouse, in vivo; summary of the method: as §1
[7] = Partition coefficient of compound between n-octanol and PBS (pH7.4); assay type: physicochemical; settings: octanol/water, pH 7.4
Summary of the method: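 Shake-flask method using octanol and PBS pH 7.4, each pre-saturated with the other. Compound was shaken 2 h at 850 rpm, 25 °C, then the phases were separated by centrifugation and both layers diluted and analysed by LC-MS/MS. LogD = log(octanol AUC × relative dilution / buffer AUC).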

[8] = Solubility at 25 degC of compound (diluted from DMSO) in PBS at pH 7.4 determined after 24h (1h sonication, 22h shaking, 1h sonication) by LCMS/MS; assay type: physicochemical
[9] = Percentage of parent compound remaining after incubation for 30 minutes with cyropreserved mouse hepatocytes at a concentration of 1uM compound and […], determined by LCMS; assay type: ADME, tissue-based, Hepatocyte; settings: cryopreserved mouse hepatocytes, read-out: Stability
Summary of the method: (§3)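 Compound was incubated at 1 µM final (2 µM working solution mixed 1:1 with hepatocyte suspension) in supplemented KHB pH 7.4. Conditions: 37 °C, 5% CO2, gentle mixing, duplicates. Reaction quenched with ice-cold acetonitrile containing standard; analysed by LC-MS/MS. % remaining = AUC at t / AUC at T0.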

Schistosoma mansoni [10] = assay: Concentration required to kill 50% of 21 day old worms 5 days after drug treatment.; assay type: functional, organism-based; settings: Puerto Rican, 120 h
Summary of the method: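 Juvenile S. mansoni (Puerto Rican strain) were perfused from CD1 mice 3 weeks post-infection and washed. They were cultured 6–8 per well in 200 µL DMEM with 2 mM glutamine, penicillin/streptomycin and 10% FCS at 37 °C, 5% CO2. Viability of individual worms was scored on day 5 after dosing (120 h).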

[11] = Mean time to peak plasma concentration in Swiss albino male mice at […] per compound (administered orally in a mixture of 5 compounds to 3 mice) assessed by LCMS/MS.; assay type: ADME, organism-based; settings: mouse, po
[12] = Concentration required to kill 50% MRC-5 cells as detected by Alamar blue staining; assay type: toxicity, cell-based, MRC5; settings: homo sapiens, read-out: TC50 (the source's name)
[13] = Percentage of parent compound remaining after incubation for 30 minutes with cyropreserved human hepatocytes at a concentration of 1uM compound and 1 million cells/uL, determined by LCMS/MS; assay type: ADME, tissue-based, Hepatocyte; settings: cryopreserved human hepatocytes, read-out: Stability; summary of the method: as §3
[14] = Plasma protein binding determined at 1uM by LC-MS/MS.; assay type: ADME, cell-free
[15] = Mean volume of distribution at steady state in Swiss albino male mice at 1 mg/kg per compound (administered iv in a mixture of 5 compounds to 3 mice) assessed by LCMS/MS.; assay type: ADME, organism-based; settings: mouse, in vivo, read-out: Volume; summary of the method: as §2
[16] = Concentration required to kill 50% HepG2 cells as detected by MTT staining; assay type: toxicity, cell-based; settings: homo sapiens, read-out: TC50 (the source's name)
Schistosoma mansoni [17] = assay: Percentage of worms remaining following treatment of female CD1 mice infected with S. mansoni worms (21 day old - juvenile or 42 day old - adult) with compound by oral gavage. Worms were recovered by portal perfusion with citrate saline 8-14 days post treatment and counted. Percentages are from a mean of 5 or 6 animals.; assay type: functional, Mus musculus; set-up: concentration or dose not given beside the values
Summary of the method: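 Female CD1 mice were infected subcutaneously with 150 cercariae and treated at day 21 (juvenile) or day 42 (adult). Single oral gavage, or two doses 12 h apart, given in 7% Tween-80/3% ethanol/water (sonicated) or in 1:19 DMSO:corn oil. Controls received vehicle only. Worm recoveries are group means, n = 5–6.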

[18] = Concentration of drug in plasma at 4h following oral drug adminstration at given dose. Determined by LCMS/MS; assay type: ADME, organism-based; settings: CD1, mouse
Summary of the method: (§4)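 Plasma sampled from the mice of the efficacy experiments, each animal sampled once: one animal per group at 1, 4 and 8 h, two per group at 24 h. Plasma prepared by acetonitrile protein precipitation and analysed by LC-MS against a 10-point calibration line spiked in blank matrix, with QCs at three or more levels.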

[19] = Plasma protein binding determined at 10uM by LC-MS/MS.; assay type: ADME, cell-free
Summary of the method: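 Equilibrium dialysis of plasma spiked at 10 µM (0.1% DMSO) against PBS pH 7.4, 6 h at 37 °C, duplicates. Both chambers analysed by LC-MS/MS after acetonitrile precipitation. % free = buffer/plasma area ratio; recovery also calculated.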

[20] = Mean oral bioavailability in Swiss albino male mice at […] per compound (administered in a mixture of 5 compounds to 3 mice) assessed by LCMS/MS.; further: dose 2.5 mg/kg; assay type: ADME, organism-based; settings: mouse, in vivo
Schistosoma haematobium = assay: Concentration required to kill 50% of 84 day old worms 5 days after drug treatment.; assay type: functional, organism-based; settings: Egyptian, 120 h
[21] = Plasma protein binding determined at 10uM by LC-MS/MS.; settings: mouse
[22] = Percentage of parent compound remaining after incubation for 90 minutes with cyropreserved mouse hepatocytes at a concentration of 1uM compound and […], determined by LCMS; assay type: ADME, tissue-based, Hepatocyte; settings: cryopreserved mouse hepatocytes, read-out: Stability; summary of the method: as §3
[23] = Concentration of drug in plasma at 24h following oral drug adminstration at given dose. Determined by LCMS/MS; assay type: ADME, organism-based; settings: CD1, mouse; summary of the method: as §4
[24] = male, Swiss albino, read-out: Bioavailability

clearance [1] [mL/min/kg] | concentration at 24 h [2] [ng/mL] | concentration at 4 h [4] [ng/mL] | half-life [5] [min] | AUC(0-inf) [6] [ng·h/mL] | Lipophilicity [7] | solubility kinetic at 24 h [8] [µM] | remaining at 0.5 h, 1 µM [9] [%] | Tmax [11] [min] | remaining at 0.5 h, 1 µM [13] [%] | Vd [15] [L/kg] | Binding ([19]; mouse) [%] | bioavailability [20, 24] [%] | Binding [21] [%] | Compound | EC50 (Schistosoma mansoni [3]) [nM] | EC50 (Schistosoma mansoni [10]) [nM] | CC50 [16] [µM] | further results
168 | 0.1 | 0.1 | 10.3 | 49.9 | 4.95 = | 2 (≈ 0.747 µg/mL) | 32.9 | 15 | 31 | 1.33 | – | – | – | Oc1ccc(-c2cnc3cnc(-c4cccc(C(F)(F)F)c4)cn23)c(F)c1 | 2320 | 2120 | – | CC50 [12]: > 38.3 µM; Binding ([14]; human): 99.88%; Binding ([14]; mouse): 99.76%
58.2 | 0.1 | 4.15 | 33.6 | 144 | 3.76 = | 17.5 (≈ 7.02 µg/mL) | 39 | 15 | – | 2.17 | 99.87 | 7.35 | – | CCc1nc2cnc(-c3cccc(C(F)(F)F)c3)cn2c1-c1ccc(O)cc1F | < 140 | 85.9 | 18.7 | CC50 [12]: 17.5 µM; EC50 (Schistosoma haematobium): 151 nM
9.15 | 18 | 194 | 362 | 929 | 4.56 = | 1.52 (≈ 0.668 µg/mL) | 93.9 | 30 | 83.1 | 3.44 | 99.975 | 63.2 | – | CC(C)c1nc2cnc(-c3cccc(C(F)(F)F)c3)cn2c1-c1ccc2[nH]ncc2c1F | 30.7 | 51.7 | 15.1 | Binding ([19]; human): 99.997%
108 | 0.1 | 1.88 | 62.4 | 77.9 | 4.62 = | 1.2 (≈ 0.51 µg/mL) | 41.3 | 15 | – | 4.58 | – | 3.64 | 99.9319 | COc1ccc(-c2c(C3CC3)nc3cnc(-c4cccc(C(F)(F)F)c4)cn23)cc1O | 71.5 | 62.5 | – | –

More lines, now with the values behind:

Compound | clearance [1] [mL/min/kg] | concentration at 24 h [2] [ng/mL] | concentration at 4 h [4] [ng/mL] | half-life [5] [min] | AUC(0-inf) [6] [ng·h/mL] | Lipophilicity [7] | solubility kinetic at 24 h [8] [µM] | remaining at 0.5 h, 1 µM [9] [%] | Tmax [11] [min] | remaining at 0.5 h, 1 µM [13] [%] | Vd [15] [L/kg] | Binding ([19]; mouse) [%] | bioavailability [20, 24] [%] | Binding [21] [%] | EC50 (Schistosoma mansoni [3]) [nM] | EC50 (Schistosoma mansoni [10]) [nM] | CC50 [16] [µM] | further results
Fc1ccc(-c2cn3c(-c4ccc5[nH]ncc5c4F)c(C(F)(F)F)nc3cn2)cc1C(F)(F)C(F)(F)F | – | – | 359 | – | – | 5.6 = | – | – | 120 | – | – | 100 | – | – | – | – | 11.7 | Efficacy (Schistosoma mansoni [17]): 1.84%; concentration at 4 h [18]: 556 ng/mL; bioavailability [20]: 170%
CC(C)c1nn2cnc(-c3cccc(C(F)(F)F)c3)cc2c1-c1c(F)cc(O)cc1F | 42.8 | 0.1 | 12.5 | 95.4 | 195 | 5.11 = | 91.9 (≈ 39.8 µg/mL) | 95.9 | 15 | 68.4 | 3.67 | 100 | 14.5 | – | 21.9 | < 12.2 | 8.4 | Binding ([19]; human): 100%
COc1cc(-c2c(C(C)C)nc3cnc(-c4cccc(C(F)(F)F)c4)cn23)cc2cn[nH]c12 | 17 | 10.5 | 130 | 446 | 490 | 5.49 = | 0.643 (≈ 0.29 µg/mL) | 68 | 30 | – | 6.81 | 99.95 | 84.8 | – | 428 | 527 | – | Binding ([14]; mouse): 100%; EC50 (Schistosoma haematobium): 149 nM
COc1ccc(-c2c(C(C)C)nc3cnc(-c4ccc(F)c(C(F)(F)F)c4)cn23)cc1O | 58.8 | 0.1 | 5.08 | 96 | 143 | 5.7 = | 2.5 (≈ 1.11 µg/mL) | 54.5 | 15 | – | 3.75 | – | 8.28 | 99.9485 | < 48.8 | 177 | – | –
CCc1nc2cnc(-c3ccc(F)c(C(F)(F)F)c3)cn2c1-c1ccc2[nH]ncc2c1F | 4.02 | 21.4 | 676 | – | 2080 | – | 1.83 (≈ 0.811 µg/mL) | – | 120 | – | 1.37 | – | 82.7 | – | 45 | 87 | 13.1 | remaining at 1.5 h, 1 µM [22]: 85%; Efficacy (Schistosoma mansoni [17]): 89.6%; concentration at 4 h [18]: 705 ng/mL; concentration at 24 h [23]: 50.5 ng/mL
Cc1nc2cnc(-c3ccc(F)c(C(F)(F)F)c3)cn2c1-c1c(F)cc(O)cc1F | 10.2 | 9.8 | 289 | 216 | 844 | 5.37 = | 1.11 (≈ 0.47 µg/mL) | 53.6 | 15 | 34.3 | 2.91 | 99.865 | 88.5 | – | 118 | 124 | 7.56 | Binding ([19]; human): 99.9645%; Binding ([14]; mouse): 99.8779%; EC50 (Schistosoma haematobium): 41.5 nM
COc1ccc(-c2c(C(C)C)nc3cnc(-c4ccnc(N(C)C)c4)cn23)cc1O | 173 | 0.1 | 1.11 | 19.9 | 48.3 | 4.33 = | 0.467 (≈ 0.188 µg/mL) | 31.9 | 15 | – | 2.98 | – | 6.57 | 98.4537 | – | < 939 | – | –
COc1ccc(-c2c(C)nc3ccc(-c4cccc(C(F)(F)F)c4)cn23)cc1O | 158 | 0.1 | 0.1 | – | 53.1 | 4.92 = | 1.95 (≈ 0.777 µg/mL) | 43 | 15 | – | 3.65 | – | 1.48 | 99.8676 | – | < 684 | – | –
